According to ChEMBL document CHEMBL4814017, “Discovery and optimization of novel 3-benzyl-N-phenyl-1H-pyrazole-5-carboxamides as bifunctional antidiabetic agents stimulating both insulin secretion and glucose uptake” (Eur J Med Chem, 2021):
Activity calls are given as the source filed them. The calls are words filed in the database; no cut-off is given here.

Experiments:
[1] = Cytotoxicity against rat INS1 cells assessed as cell viability at 10 uM incubated for 24 hrs by MTT assay relative to untreated control; format: cell-based; details: read-out: Activity
[2] = Induction of insulin secretion in rat INS-1 cells assessed as glucose stimulation index at 5 uM followed by stimulated with 16.7 mM glucose measured after 1 hrs by ELISA relative to basal insulin level; format: functional, INS1
Method in brief: (§1)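 Rat insulinoma INS-1 cells grown in RPMI 1640 with 11 mM glucose, 10% FBS, HEPES, pyruvate and 2-mercaptoethanol. After 24 h seeding, cells washed in KRB pH 7.4 with 3.3 mM glucose, starved 2 h, given compound for 30 min, then 3.3 mM (basal) or 16.7 mM glucose for 1 h. Insulin measured by rat insulin ELISA at 450 nm. GSI = stimulated/basal insulin. Triplicate, mean ± SD. Gliclazide control.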

[3] = Induction of insulin secretion in rat INS-1 cells assessed as glucose stimulation index at 10 uM followed by stimulated with 16.7 mM glucose measured after 1 hrs by ELISA relative to basal insulin level; format: functional, INS1; method in brief: as §1
C2C12 [4] = test: Upregulation of IRS-1 level in mouse C2C12 cells upto 50 uM after 16 hrs by Western blot analysis; format: functional, cell-based; details: dose microM <=50, time 16.0 hrs
Method in brief: (§2)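 C2C12 myoblasts grown in DMEM to 90% confluence and differentiated 4 days in DMEM with 2% horse serum. Myotubes then held 16 h in DMEM with 2% BSA and 10% FBS with 0, 5, 10, 20 or 50 µM compound. Western blot for MG53, IRS-1, p-PI3K, PI3K, p-Akt, Akt and GAPDH.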

C2C12 [5] = test: Activation of PI3K/Akt signalling pathway in mouse C2C12 cells assessed as increase in p-Akt expression upto 50 uM incubated for 16 hrs by Western blot analysis; format: cell-based; details: filed as activator, dose microM <=50, time 16.0 hrs; method in brief: as §2
INS1 [6] = test: Activation of PI3K/Akt signalling pathway in rat INS1 cells assessed as increase in p-Akt expression at 2.5 to 10 uM after 24 hrs by Western blot analysis; format: cell-based; details: filed as activator, dose 2.5-10 µM
Method in brief: (§3)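 INS-1 cells seeded in 6-well plates, grown 24 h, then treated 24 h with 0, 2.5, 5 or 10 µM; vehicle control 0.5% DMSO. Lysed in RIPA with 1 mM PMSF at 4 °C, protein by BCA. Blots probed for p-IRS-2 (Ser731), IRS-2, p-PI3K, PI3K, p-Akt (Ser473), Akt, PPAR-γ, PDX-1 and GAPDH, HRP anti-rabbit secondary, ECL detection, densitometry. Triplicate, n = 3, SD.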

INS1 [7] = test: Activation of PI3K/Akt signalling pathway in rat INS1 cells assessed as increase in p-PI3K expression at 2.5 to 10 uM after 24 hrs by Western blot analysis; format: cell-based; details: filed as activator, dose 2.5-10 µM; method in brief: as §3
INS1 [8] = test: Activation of PI3K/Akt signalling pathway in rat INS1 cells assessed as increase in p-IRS2 expression at 2.5 to 10 uM after 24 hrs by Western blot analysis; format: cell-based; details: filed as activator, dose 2.5-10 µM; method in brief: as §3
C2C12 [9] = test: Downregulation of MG53 level in mouse C2C12 cells after 16 hrs by Western blot analysis; format: functional, cell-based; details: dose microM <=50, time 16.0 hrs; method in brief: as §2
INS1 [10] = test: Induction of PPARgamma expression in rat INS1 cells at 2.5 to 10 uM after 24 hrs by Western blot analysis; format: functional, cell-based; details: dose 2.5-10 µM; method in brief: as §3
C2C12 [11] = test: Activation of PI3K/Akt signalling pathway in mouse C2C12 cells assessed as increase in p-PI3K expression upto 50 uM incubated for 16 hrs by Western blot analysis; format: cell-based; details: filed as activator, dose microM <=50, time 16.0 hrs; method in brief: as §2
INS1 [12] = test: Induction of PDX-1 expression in rat INS-1 cells at 2.5 to 10 uM after 24 hrs by Western blot analysis; format: functional, cell-based; details: dose 2.5-10 µM; method in brief: as §3
3T3-L1 = test: Cytotoxicity against mouse 3T3-L1 cells assessed as reduction in cell viability incubated for 24 hrs by MTT assay; format: cell-based; details: 3t3-l1, 24 h
C2C12 [13] = test: Induction of glucose uptake in mouse C2C12 cells incubated for 16 hrs in absence of insulin by 2-NBDG uptake assay; format: functional, cell-based; details: dose microM <=50, time 16.0 hrs
Method in brief: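 Differentiated C2C12 myotubes (4 days, DMEM with 2% horse serum) held 16 h in DMEM with 2% BSA and 10% FBS, with or without compound and without insulin, after which basal glucose uptake was measured.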

[14] = Cytotoxicity against human LX2 cells assessed as reduction in cell viability incubated for 24 hrs by MTT assay; format: cell-based; details: lx-2, 24 h

COc1cccc(NC(=O)c2cc(Cc3ccc(F)cc3)n[nH]2)c1OC
viability at 24 h, 10 µM [1]: 102% | Activity_index [2]: 1.16

COc1ccc(Cc2cc(C(=O)Nc3cc(OC)ccc3OC)[nH]n2)cc1
viability at 24 h, 10 µM [1]: 100% | Activity_index [2]: 2.35

COc1ccc(Cc2cc(C(=O)Nc3ccc(F)cc3)[nH]n2)cc1
Activity_index [3]: 2.49 | viability at 24 h, 10 µM [1]: 105%

COc1ccc(NC(=O)c2cc(Cc3ccc(Cl)cc3)n[nH]2)c(OC)c1
Activity (C2C12 [4]): Active | Activity (C2C12 [5]): Active | Activity (INS1 [6]): Dose-Dependent Effect | Activity (INS1 [7]): Dose-Dependent Effect | Activity (INS1 [8]): Dose-Dependent Effect | inhibition (C2C12 [9]): Dose-Dependent Effect | Activity (INS1 [10]): Active | viability at 24 h, 10 µM [1]: 96.3% | Activity (C2C12 [11]): Active | Activity (INS1 [12]): Active | Activity (3T3-L1): Non-Toxic | Activity (C2C12 [13]): Dose-Dependent Effect | Activity [14]: Non-Toxic | Activity_index [2]: 14.9

COc1ccc(Cc2cc(C(=O)Nc3cccc(OC)c3OC)[nH]n2)cc1
viability at 24 h, 10 µM [1]: 98.9% | Activity_index [2]: 1.13

COC(=O)c1ccc(NC(=O)c2cc(Cc3ccc(Cl)cc3)n[nH]2)cc1
Activity_index [3]: 1.48 | viability at 24 h, 10 µM [1]: 101%

COc1ccc(Cc2cc(C(=O)Nc3ccc(OC)cc3)[nH]n2)cc1
Activity_index [3]: 1.66 | viability at 24 h, 10 µM [1]: 105%

COc1ccc(NC(=O)c2cc(Cc3ccc(F)cc3)n[nH]2)cc1
Activity_index [3]: 2.03 | viability at 24 h, 10 µM [1]: 95.6%

COc1ccc(Cc2cc(C(=O)Nc3ccc(C(F)(F)F)cc3)[nH]n2)cc1
Activity_index [3]: 2.07 | viability at 24 h, 10 µM [1]: 98.4%

CC(C)(C)c1ccc(NC(=O)c2cc(Cc3ccc(Cl)cc3)n[nH]2)cc1
Activity_index [3]: 4.89 | viability at 24 h, 10 µM [1]: 97.5%

COc1ccc(Cc2cc(C(=O)Nc3ccccc3)[nH]n2)cc1
Activity_index [3]: 4.4 | viability at 24 h, 10 µM [1]: 105%

O=C(Nc1ccc2c(c1)OCO2)c1cc(Cc2ccc(F)cc2)n[nH]1
viability at 24 h, 10 µM [1]: 97.6% | Activity_index [2]: 1.25

COc1ccc(NC(=O)c2cc(Cc3ccccc3Cl)n[nH]2)c(OC)c1
viability at 24 h, 10 µM [1]: 102% | Activity_index [2]: 2.43

COc1ccccc1NC(=O)c1cc(Cc2ccc(Cl)cc2)n[nH]1
viability at 24 h, 10 µM [1]: 98.1% | Activity_index [2]: 1.56

COc1ccc(OC)c(NC(=O)c2cc(Cc3ccc(Cl)cc3)n[nH]2)c1
viability at 24 h, 10 µM [1]: 97.9% | Activity_index [2]: 3.25

Cc1ccc(S(=O)(=O)NC(=O)NN2CC3CCCC3C2)cc1 (stereo not drawn) [GLICLAZIDE]
Activity_index [3]: 5.86 | viability at 24 h, 10 µM [1]: 98.7% | Activity_index [2]: 4.22

COc1ccc(NC(=O)c2cc(Cc3ccc(Cl)cc3)n[nH]2)cc1
Activity_index [3]: 7.59 | viability at 24 h, 10 µM [1]: 101% | Activity_index [2]: 2.6

COc1ccc(NC(=O)c2cc(C(=O)c3ccc(Cl)cc3)n[nH]2)c(OC)c1
viability at 24 h, 10 µM [1]: 100% | Activity_index [2]: 1.49

COc1ccc(Cc2cc(C(=O)Nc3cccc(OC)c3)[nH]n2)cc1
viability at 24 h, 10 µM [1]: 102% | Activity_index [2]: 1.55

COc1ccc(Cc2cc(C(=O)Nc3ccccc3OC)[nH]n2)cc1
viability at 24 h, 10 µM [1]: 101% | Activity_index [2]: 1.66

COc1ccc(OC)c(NC(=O)c2cc(Cc3ccc(F)cc3)n[nH]2)c1
viability at 24 h, 10 µM [1]: 104% | Activity_index [2]: 1.52

COc1cccc(NC(=O)c2cc(Cc3ccc(Cl)cc3)n[nH]2)c1
viability at 24 h, 10 µM [1]: 96.5% | Activity_index [2]: 1.54

COc1ccc(NC(=O)c2cc(Cc3ccc(F)cc3)n[nH]2)c(OC)c1
viability at 24 h, 10 µM [1]: 99.9% | Activity_index [2]: 1.93

COc1ccc(Cc2cc(C(=O)Nc3ccc4c(c3)OCO4)[nH]n2)cc1
viability at 24 h, 10 µM [1]: 102% | Activity_index [2]: 1.13

O=C(Nc1ccc2c(c1)OCO2)c1cc(Cc2ccc(Cl)cc2)n[nH]1
viability at 24 h, 10 µM [1]: 101% | Activity_index [2]: 1.29

O=C(Nc1ccccc1)c1cc(Cc2ccc(Cl)cc2)n[nH]1
Activity_index [3]: 5.24 | viability at 24 h, 10 µM [1]: 109%

O=C(Nc1ccc(F)cc1)c1cc(Cc2ccc(Cl)cc2)n[nH]1
Activity_index [3]: 6.73 | viability at 24 h, 10 µM [1]: 94.9%

COc1cccc(NC(=O)c2cc(Cc3ccc(F)cc3)n[nH]2)c1
viability at 24 h, 10 µM [1]: 101% | Activity_index [2]: 7.49

COc1ccc(NC(=O)c2cc(Cc3ccc(Cl)cc3)nn2C)c(OC)c1
viability at 24 h, 10 µM [1]: 96.2% | Activity_index [2]: 1.37

CC(C)(C)c1ccc(NC(=O)c2cc(Cc3ccc(F)cc3)n[nH]2)cc1
Activity_index [3]: 1.96 | viability at 24 h, 10 µM [1]: 98.6%

COC(=O)c1ccc(NC(=O)c2cc(Cc3ccc(OC)cc3)n[nH]2)cc1
Activity_index [3]: 1.85 | viability at 24 h, 10 µM [1]: 99.2%

COc1ccc(NC(=O)c2cc(Cc3cccc(Cl)c3)n[nH]2)c(OC)c1
viability at 24 h, 10 µM [1]: 97.7% | Activity_index [2]: 1.29

COc1ccc(N(C)C(=O)c2cc(Cc3ccc(Cl)cc3)n[nH]2)c(OC)c1
viability at 24 h, 10 µM [1]: 93.3% | Activity_index [2]: 1.33

O=C(Nc1ccc(C(F)(F)F)cc1)c1cc(Cc2ccc(F)cc2)n[nH]1
Activity_index [3]: 2.02 | viability at 24 h, 10 µM [1]: 92.8%

O=C(Nc1ccc(F)cc1)c1cc(Cc2ccc(F)cc2)n[nH]1
Activity_index [3]: 1.86 | viability at 24 h, 10 µM [1]: 100%

O=C(Nc1ccc(C(F)(F)F)cc1)c1cc(Cc2ccc(Cl)cc2)n[nH]1
Activity_index [3]: 1.69 | viability at 24 h, 10 µM [1]: 102%

COc1ccc(Cc2cc(C(=O)Nc3ccc(OC)cc3OC)[nH]n2)cc1
viability at 24 h, 10 µM [1]: 101% | Activity_index [2]: 1.58

COc1ccccc1NC(=O)c1cc(Cc2ccc(F)cc2)n[nH]1
viability at 24 h, 10 µM [1]: 104% | Activity_index [2]: 3.67

O=C(Nc1ccccc1)c1cc(Cc2ccc(F)cc2)n[nH]1
Activity_index [3]: 2 | viability at 24 h, 10 µM [1]: 100%

COC(=O)c1ccc(NC(=O)c2cc(Cc3ccc(F)cc3)n[nH]2)cc1
Activity_index [3]: 1.42 | viability at 24 h, 10 µM [1]: 102%

COc1ccc(Cc2cc(C(=O)Nc3ccc(C(C)(C)C)cc3)[nH]n2)cc1
Activity_index [3]: 1.64 | viability at 24 h, 10 µM [1]: 99.4%

COc1cccc(NC(=O)c2cc(Cc3ccc(Cl)cc3)n[nH]2)c1OC
viability at 24 h, 10 µM [1]: 98.8% | Activity_index [2]: 1.85
